From ChEMBL document CHEMBL5661964, “Selective in vivo and in vitro effects of a small molecule inhibitor of cyclin-dependent kinase 4” (J Natl Cancer Inst, 2001)
The source made the active and inactive calls. The rule behind the calls is not given here.

Columns and labels:
[1] = target: Cyclin-dependent kinase 5/CDK5 activator 1 (Homo sapiens, UniProt Q00535); assay: Inhibition of GST-tagged human CDK5/p35 expressed in baculovirus infected Sf9 cells using retinoblastoma protein in presence of ATP
Cyclin-dependent kinase 5/CDK5 activator 1, sequence (Q00535 whole entry, the tested form may be a part): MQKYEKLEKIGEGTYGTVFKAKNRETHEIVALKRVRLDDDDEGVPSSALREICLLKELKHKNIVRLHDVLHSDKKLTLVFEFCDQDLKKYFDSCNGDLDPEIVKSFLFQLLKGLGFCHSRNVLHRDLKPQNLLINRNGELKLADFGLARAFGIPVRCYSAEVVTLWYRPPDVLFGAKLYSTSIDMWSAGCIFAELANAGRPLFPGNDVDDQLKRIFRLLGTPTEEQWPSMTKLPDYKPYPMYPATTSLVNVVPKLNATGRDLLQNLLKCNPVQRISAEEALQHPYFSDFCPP
Cyclin-dependent kinase 5/CDK5 activator 1, sequence (Q15078 whole entry, further chain, the tested form may be a part): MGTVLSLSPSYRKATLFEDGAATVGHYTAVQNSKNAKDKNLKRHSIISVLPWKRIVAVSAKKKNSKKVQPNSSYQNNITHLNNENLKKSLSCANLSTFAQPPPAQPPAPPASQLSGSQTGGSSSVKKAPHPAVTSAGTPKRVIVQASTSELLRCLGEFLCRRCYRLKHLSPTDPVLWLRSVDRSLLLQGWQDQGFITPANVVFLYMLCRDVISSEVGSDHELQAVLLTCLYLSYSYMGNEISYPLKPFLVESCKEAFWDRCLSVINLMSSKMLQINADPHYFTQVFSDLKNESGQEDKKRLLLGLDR
Outline: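 Cdk holoenzymes (Cdk with GST-cyclin or activator), expressed in Sf9 insect cells and purified on glutathione-Sepharose, were combined 1:1. Radiometric reactions used [33P]ATP with GST-pRb(152), the C-terminal 152-residue pRb fragment, as substrate. Label was quantified by phosphorimager. Ten inhibitor concentrations from 0 to 100 μM were run in duplicate across three independent experiments. IC50 came from plotting percent incorporation relative to the no-inhibitor reaction against concentration.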

MRC5 [2] = assay: Induction of cell cycle arrest in human MRC5 cells assessed as number of cells at SubG1 phase at 10 uM after 24 hrs in presence of 10% serum by flow cytometry analysis (reference value: 4.9%); format: functional
U2OS [3] = assay: Induction of apoptosis in human U2OS cells assessed as number of apoptotic cells at 5 uM after 48 hrs by TUNEL staining based fluorescence analysis (reference value: 0.61%); format: functional
U2OS [4] = assay: Induction of cell cycle arrest in human U2OS cells expressing pRb negative assessed as percentage of cells at G0/G1 phase at 5 uM after 24 hrs by flow cytometry analysis (reference value: 42.5%); format: functional
HCT-116 [5] = assay: Induction of cell cycle arrest in human HCT-116 cells assessed as number of cells at SubG1 phase at 10 uM after 24 hrs in presence of 10% serum by flow cytometry analysis (reference value: 1.1%); format: functional
Outline: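 HCT116 cells in McCoy's 5A were serum-starved 72 h in 0.1% serum, then released for 24 h into 10% serum with or without compound. They were fixed in 70% ethanol, RNase-treated (3 mg/mL, 30 min, 37 °C) and stained with 50 μg/mL propidium iodide. Flow cytometry on FL-2 area with doublet gating gave the percentages in sub-G1, G0/G1, S and G2/M.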

MRC5 [6] = assay: Induction of cell cycle arrest in human MRC5 cells assessed as number of cells at S phase at 5 uM after 24 hrs in presence of 10% serum by flow cytometry analysis (reference value: 16.1%); format: functional
MRC5 [7] = assay: Induction of cell cycle arrest in human MRC5 cells assessed as number of cells at G2/M phase at 10 uM after 24 hrs in presence of 10% serum by flow cytometry analysis (reference value: 14.9%); format: functional
U2OS [8] = assay: Induction of apoptosis in human U2OS cells assessed as number of apoptotic cells at 10 uM after 48 hrs by TUNEL staining based fluorescence analysis (reference value: 0.61%); format: functional
NIH3T3 = assay: Induction of cell cycle arrest in mouse NIH3T3 cells expressing pRb-negative assessed as percentage of cells at G0/G1 phase at 10 uM after 24 hrs by flow cytometry analysis (reference value: 43.5%); format: functional
U2OS [9] = assay: Induction of cell cycle arrest in human U2OS cells expressing pRb assessed as percentage of cells at S phase at 10 uM after 24 hrs by flow cytometry analysis (reference value: 19.9%); format: functional
Insulin receptor = Insulin receptor (Homo sapiens, UniProt P06213); assay: Inhibition of GST-tagged human Insulin receptor expressed in baculovirus infected Sf9 cells using tyrosine-containing peptide substrate in presence of ATP
Insulin receptor, sequence (P06213 28-758 limits assumed): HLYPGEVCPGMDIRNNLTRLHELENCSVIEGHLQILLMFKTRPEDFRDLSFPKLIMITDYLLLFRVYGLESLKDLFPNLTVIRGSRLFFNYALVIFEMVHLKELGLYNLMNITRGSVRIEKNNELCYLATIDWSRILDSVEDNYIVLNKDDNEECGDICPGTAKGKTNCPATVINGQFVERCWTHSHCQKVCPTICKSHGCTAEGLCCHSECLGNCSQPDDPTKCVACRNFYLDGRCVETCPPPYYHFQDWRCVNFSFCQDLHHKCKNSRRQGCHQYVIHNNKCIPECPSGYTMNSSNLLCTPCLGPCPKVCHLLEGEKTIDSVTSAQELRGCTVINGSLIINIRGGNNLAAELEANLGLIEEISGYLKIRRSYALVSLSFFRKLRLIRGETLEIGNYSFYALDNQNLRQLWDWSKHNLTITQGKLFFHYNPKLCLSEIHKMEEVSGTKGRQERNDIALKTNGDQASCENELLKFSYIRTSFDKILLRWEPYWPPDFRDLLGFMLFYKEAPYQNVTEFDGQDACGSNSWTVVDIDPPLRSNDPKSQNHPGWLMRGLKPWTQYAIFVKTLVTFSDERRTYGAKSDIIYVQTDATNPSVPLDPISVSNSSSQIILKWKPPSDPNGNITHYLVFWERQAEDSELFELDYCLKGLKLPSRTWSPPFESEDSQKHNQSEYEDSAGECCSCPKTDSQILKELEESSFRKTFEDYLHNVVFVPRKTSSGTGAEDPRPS
Insulin receptor, sequence (P06213 763-1382 limits assumed): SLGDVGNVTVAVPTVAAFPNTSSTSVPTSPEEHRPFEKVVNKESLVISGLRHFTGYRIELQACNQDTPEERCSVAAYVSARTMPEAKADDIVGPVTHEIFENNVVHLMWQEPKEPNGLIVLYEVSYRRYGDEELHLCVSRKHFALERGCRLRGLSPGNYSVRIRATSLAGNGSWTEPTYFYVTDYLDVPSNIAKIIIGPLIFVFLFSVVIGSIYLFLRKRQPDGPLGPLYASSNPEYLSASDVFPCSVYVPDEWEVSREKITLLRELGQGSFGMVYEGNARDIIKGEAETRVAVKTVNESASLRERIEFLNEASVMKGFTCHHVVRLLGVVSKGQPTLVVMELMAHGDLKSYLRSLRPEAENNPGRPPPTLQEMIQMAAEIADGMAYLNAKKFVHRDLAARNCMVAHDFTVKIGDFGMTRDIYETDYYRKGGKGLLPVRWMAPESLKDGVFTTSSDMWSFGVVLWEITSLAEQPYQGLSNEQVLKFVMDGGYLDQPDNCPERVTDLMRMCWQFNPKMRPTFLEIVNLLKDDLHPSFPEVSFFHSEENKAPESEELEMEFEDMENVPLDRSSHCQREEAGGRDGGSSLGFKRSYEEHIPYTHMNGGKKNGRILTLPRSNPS

HCT-116 [10] = assay: Antitumor activity against human HCT-116 cells xenografted in nude mouse assessed as decrease tumor growth at 30 mg/kg, ip administered every 12 hrs measured after 29 days; format: functional, organism-based
Outline: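 Female BALB/c nu/nu mice (19–21 g), 8 per group, injected s.c. with 0.1 mL HCT116 suspension (1 × 10^7 viable cells/mL in Hanks' buffer). Treatment started at about 100 mm3 (day 20). Dosing i.p. in 5% DMSO/0.05% Tween 80/95% saline at 10 mL/kg for 29 days; vehicle controls. Caliper volumes taken blinded every 2–4 days as length × width² × π/6. Dunnett ANOVA; growth rate compared as log-volume slopes.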

U2OS [11] = assay: Induction of cell cycle arrest in human U2OS cells assessed as percentage of cells at S phase, cells were released from mimosine block prior to compound addition at 10 uM after 16 hrs by flow cytometry analysis (reference value: 33%); format: functional

IC50 [1]: 25 µM | IC50 (Insulin receptor): > 10 µM
SMILES: CCNc1cc(N[C@H]2CC[C@H](O)CC2)nc(Nc2ccc3c(ccn3Cc3ccccc3)c2)n1
Activity (MRC5 [2]): 8.3% | Activity (U2OS [3]): 1% | Activity (U2OS [4]): 44.8% | Activity (HCT-116 [5]): 4.1% | Activity (MRC5 [6]): 7.1% | Activity (MRC5 [7]): 4.5% | Activity (U2OS [8]): 83.44% | Activity (NIH3T3): 48.7% | Activity (U2OS [9]): 3.6% | Activity (HCT-116 [10]): Active | Activity (U2OS [11]): 29.5%
